{
  "source": "the M2OR odorant receptor database",
  "conditions_in_all_cases": "stereoisomer not certain",
  "key": {"UniProt E9Q546": {"molecular_target": "T1, UniProt E9Q546", "T1 sequence (whole entry)": "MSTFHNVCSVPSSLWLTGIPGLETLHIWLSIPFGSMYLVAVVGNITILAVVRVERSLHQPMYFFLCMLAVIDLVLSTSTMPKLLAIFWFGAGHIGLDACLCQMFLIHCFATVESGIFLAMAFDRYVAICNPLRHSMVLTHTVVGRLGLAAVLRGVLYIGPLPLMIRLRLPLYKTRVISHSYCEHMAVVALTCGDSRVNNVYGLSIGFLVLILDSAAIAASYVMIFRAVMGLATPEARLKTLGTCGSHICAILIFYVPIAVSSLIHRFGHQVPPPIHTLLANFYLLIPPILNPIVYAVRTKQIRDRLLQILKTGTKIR", "summary_of_the_method": "(§1)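 Each receptor–molecule pair is labelled responsive or non-responsive (inactive) according to whether the original authors judged the measured signal statistically different from baseline. The data were taken from the main text and supplementary material of published papers and checked for typos and inconsistencies. Assay methods differed by source, with transient luciferase assays in mammalian cell lines being common.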"}, "UniProt K7N609": {"molecular_target": "T2, UniProt K7N609", "T2 sequence (whole entry)": "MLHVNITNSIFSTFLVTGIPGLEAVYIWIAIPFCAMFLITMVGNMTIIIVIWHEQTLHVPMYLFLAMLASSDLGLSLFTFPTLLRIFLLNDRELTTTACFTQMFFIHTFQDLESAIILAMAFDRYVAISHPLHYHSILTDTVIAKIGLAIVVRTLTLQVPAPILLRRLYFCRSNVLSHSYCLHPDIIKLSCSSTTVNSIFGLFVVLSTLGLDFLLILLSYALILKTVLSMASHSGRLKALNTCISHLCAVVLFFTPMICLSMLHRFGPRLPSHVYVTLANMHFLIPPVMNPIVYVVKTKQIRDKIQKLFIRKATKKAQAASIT", "summary_of_the_method": "as §1"}, "UniProt E9PZ66": {"molecular_target": "T3, UniProt E9PZ66", "T3 sequence (whole entry)": "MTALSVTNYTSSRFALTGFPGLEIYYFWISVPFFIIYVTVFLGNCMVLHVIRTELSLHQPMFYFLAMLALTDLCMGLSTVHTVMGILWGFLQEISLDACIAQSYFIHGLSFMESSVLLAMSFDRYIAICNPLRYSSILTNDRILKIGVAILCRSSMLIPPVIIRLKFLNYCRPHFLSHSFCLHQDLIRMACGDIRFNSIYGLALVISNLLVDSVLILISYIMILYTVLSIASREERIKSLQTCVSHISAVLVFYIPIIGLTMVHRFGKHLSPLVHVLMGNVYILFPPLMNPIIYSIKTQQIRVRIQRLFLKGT", "summary_of_the_method": "as §1"}, "UniProt E9Q4X7": {"molecular_target": "T4, UniProt E9Q4X7", "T4 sequence (whole entry)": "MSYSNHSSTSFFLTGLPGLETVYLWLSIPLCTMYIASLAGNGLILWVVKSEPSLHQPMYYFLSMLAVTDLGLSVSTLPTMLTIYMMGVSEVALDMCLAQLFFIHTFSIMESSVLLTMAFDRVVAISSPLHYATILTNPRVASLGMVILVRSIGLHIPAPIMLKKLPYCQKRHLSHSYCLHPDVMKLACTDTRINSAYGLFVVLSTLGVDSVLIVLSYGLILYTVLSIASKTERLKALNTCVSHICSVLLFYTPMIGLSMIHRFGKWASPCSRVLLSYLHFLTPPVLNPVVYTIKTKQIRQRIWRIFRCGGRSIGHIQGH", "summary_of_the_method": "as §1"}, "UniProt E9Q6Z7": {"molecular_target": "T5, UniProt E9Q6Z7", "T5 sequence (whole entry)": "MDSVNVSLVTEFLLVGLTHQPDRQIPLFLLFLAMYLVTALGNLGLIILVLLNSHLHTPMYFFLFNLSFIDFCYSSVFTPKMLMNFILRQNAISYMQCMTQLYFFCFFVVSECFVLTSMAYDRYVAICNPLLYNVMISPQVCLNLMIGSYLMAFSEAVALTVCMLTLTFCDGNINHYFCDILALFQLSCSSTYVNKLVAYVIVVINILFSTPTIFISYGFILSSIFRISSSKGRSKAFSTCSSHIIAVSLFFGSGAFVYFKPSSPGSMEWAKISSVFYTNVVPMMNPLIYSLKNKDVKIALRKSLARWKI", "summary_of_the_method": "as §1"}},
  "data": [
    {"smiles": "CCCCOC(=O)C(C)OC(=O)CCC", "note": "(centres undefined)", "values": [
      {"measurement": "odorant receptor agonist call", "setting": "UniProt E9Q546", "result": "inactive"},
      {"measurement": "odorant receptor agonist call", "setting": "UniProt K7N609", "result": "inactive"}
    ]},
    {"smiles": "COc1cc(C(=O)O)ccc1O", "values": [
      {"measurement": "odorant receptor agonist call", "setting": "UniProt E9PZ66", "result": "inactive"},
      {"measurement": "odorant receptor agonist call", "setting": "UniProt E9Q4X7", "result": "active"},
      {"measurement": "odorant receptor agonist call", "setting": "UniProt E9Q546", "result": "inactive"},
      {"measurement": "odorant receptor agonist call", "setting": "UniProt E9Q6Z7", "result": "inactive"},
      {"measurement": "odorant receptor agonist call", "setting": "UniProt K7N609", "result": "active"}
    ]},
    {"smiles": "CC(C)=CCCC(C)CCO", "note": "(centres undefined)", "values": [
      {"measurement": "odorant receptor agonist call", "setting": "UniProt E9PZ66", "result": "inactive"},
      {"measurement": "odorant receptor agonist call", "setting": "UniProt E9Q4X7", "result": "inactive"},
      {"measurement": "odorant receptor agonist call", "setting": "UniProt E9Q546", "result": "inactive"},
      {"measurement": "odorant receptor agonist call", "setting": "UniProt E9Q6Z7", "result": "inactive"},
      {"measurement": "odorant receptor agonist call", "setting": "UniProt K7N609", "result": "inactive"}
    ]},
    {"smiles": "CC(=O)Oc1ccccc1", "values": [
      {"measurement": "odorant receptor agonist call", "setting": "UniProt E9PZ66", "result": "inactive"},
      {"measurement": "odorant receptor agonist call", "setting": "UniProt E9Q4X7", "result": "inactive"},
      {"measurement": "odorant receptor agonist call", "setting": "UniProt E9Q546", "result": "inactive"},
      {"measurement": "odorant receptor agonist call", "setting": "UniProt E9Q6Z7", "result": "inactive"},
      {"measurement": "odorant receptor agonist call", "setting": "UniProt K7N609", "result": "inactive"}
    ]},
    {"smiles": "CCCCCCCCCS", "values": [
      {"measurement": "odorant receptor agonist call", "setting": "UniProt E9PZ66", "result": "inactive"},
      {"measurement": "odorant receptor agonist call", "setting": "UniProt E9Q4X7", "result": "inactive"},
      {"measurement": "odorant receptor agonist call", "setting": "UniProt E9Q546", "result": "inactive"},
      {"measurement": "odorant receptor agonist call", "setting": "UniProt E9Q6Z7", "result": "inactive"},
      {"measurement": "odorant receptor agonist call", "setting": "UniProt K7N609", "result": "inactive"}
    ]},
    {"smiles": "CCC(C(=O)O)c1ccccc1", "note": "(centres undefined)", "values": [
      {"measurement": "odorant receptor agonist call", "setting": "UniProt E9Q546", "result": "inactive"},
      {"measurement": "odorant receptor agonist call", "setting": "UniProt K7N609", "result": "inactive"}
    ]},
    {"smiles": "O=C(c1ccccc1)c1ccccc1", "values": [
      {"measurement": "odorant receptor agonist call", "setting": "UniProt E9PZ66", "result": "inactive"},
      {"measurement": "odorant receptor agonist call", "setting": "UniProt E9Q4X7", "result": "inactive"},
      {"measurement": "odorant receptor agonist call", "setting": "UniProt E9Q546", "result": "inactive"},
      {"measurement": "odorant receptor agonist call", "setting": "UniProt E9Q6Z7", "result": "inactive"},
      {"measurement": "odorant receptor agonist call", "setting": "UniProt K7N609", "result": "inactive"}
    ]},
    {"smiles": "CCCCCC1=C(C)CCC1=O", "values": [
      {"measurement": "odorant receptor agonist call", "setting": "UniProt E9PZ66", "result": "inactive"},
      {"measurement": "odorant receptor agonist call", "setting": "UniProt E9Q4X7", "result": "inactive"},
      {"measurement": "odorant receptor agonist call", "setting": "UniProt E9Q546", "result": "inactive"},
      {"measurement": "odorant receptor agonist call", "setting": "UniProt E9Q6Z7", "result": "inactive"},
      {"measurement": "odorant receptor agonist call", "setting": "UniProt K7N609", "result": "inactive"}
    ]},
    {"smiles": "CCCCCC=O", "values": [
      {"measurement": "odorant receptor agonist call", "setting": "UniProt E9PZ66", "result": "inactive"},
      {"measurement": "odorant receptor agonist call", "setting": "UniProt E9Q4X7", "result": "inactive"},
      {"measurement": "odorant receptor agonist call", "setting": "UniProt E9Q546", "result": "inactive"},
      {"measurement": "odorant receptor agonist call", "setting": "UniProt E9Q6Z7", "result": "inactive"},
      {"measurement": "odorant receptor agonist call", "setting": "UniProt K7N609", "result": "inactive"}
    ]},
    {"smiles": "O=C1Cc2ccccc2O1", "values": [
      {"measurement": "odorant receptor agonist call", "setting": "UniProt E9PZ66", "result": "inactive"},
      {"measurement": "odorant receptor agonist call", "setting": "UniProt E9Q4X7", "result": "inactive"},
      {"measurement": "odorant receptor agonist call", "setting": "UniProt E9Q546", "result": "inactive"},
      {"measurement": "odorant receptor agonist call", "setting": "UniProt E9Q6Z7", "result": "inactive"},
      {"measurement": "odorant receptor agonist call", "setting": "UniProt K7N609", "result": "inactive"}
    ]}
  ]
}
